The structures appear in SMILES notation.

The nature of this series: Toxicity liver stage against HepG2, at 10uM. It is filed as cell-based. Set-up: test concentration 10 uM, cell line HepG2-A16-CD81EGFP. Particulars: human, HepG2-A16-CD81EGFP cells; read-out: INHIBITION
The gist of the method:
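Uninfected HepG2-A16-CD81EGFP cells, 3 × 10^3 per well, 1536-well, plated on prespotted compound at 10 μM final, parasite-free screening media added to match infected plates; puromycin 10 μM positive, DMSO 0.5% negative; run in parallel with 48 h PbLuc assay at 37 °C, 5% CO2; viability by CellTiter-Glo luminescence, normalized to controls.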
`Cn1c2c(c(=O)c3ccccc31)CCC(C)(C)O2`: the cytotoxicity at 10 µM was 2.76%.

Consider `Cc1cccc(-c2noc([C@@H]3C[C@@H](O)CN3CC3CCCCC3)n2)c1`, for which the cytotoxicity at 10 µM was found to be 6.41%.

On to `CC(C)c1ccc(-n2ncc(C(=O)N(C)C3CCN(C)CC3)c2N)cc1`, for which the cytotoxicity at 10 µM was -6.57%.

With `CCS(=O)(=O)NCCNc1cc(-n2cccc2)ncn1`, the cytotoxicity at 10 µM is -3.5%.

On to `O=C(Cc1ccc(Br)cc1)N1CC(S(=O)(=O)C2CCCCC2)C1`, for which the cytotoxicity at 10 µM is -1.13%.

For the compound `CCN1C(=O)C[C@@H]2[C@@H]1CCN2S(=O)(=O)c1cccc(C)c1`, the cytotoxicity at 10 µM is 1.29%.

In the case of `Cc1cccc(CN2CC3C[C@]3(NC(=O)c3ccco3)C2)n1` (stereo partly drawn), the cytotoxicity at 10 µM was -142%.

Take `CN1CCN(c2ncnc3c2CCN(Cc2nccn2C)CC3)CC1`: the cytotoxicity at 10 µM was -130%.

For `Cc1ncnc2c1CCN(C(=O)c1cnccn1)CC2`, the cytotoxicity at 10 µM is -5.19%.

Consider `Cc1ccc(CC(=O)N2CCn3cc(Cn4cncn4)nc3C2)cc1`, for which the cytotoxicity at 10 µM was -138%.

Take `COC(=O)C(C)NC(=O)CSCc1nc(O)c2cc(C(C)C)sc2n1` (stereo not drawn): the cytotoxicity at 10 µM is 10.2%.

For `O=C(c1cn(-c2ccccc2Cl)nn1)N1CCSCC1`, the cytotoxicity at 10 µM was determined as 8.24%.

For `Cn1cc(-c2cnc(N3CCOCC3)nc2)cc1C(=O)O`, the cytotoxicity at 10 µM was -14.6%.

With `CCCc1nc(Nc2cccc(C(N)=O)c2)c2c(n1)c(C)nn2CC`, the cytotoxicity at 10 µM worked out at 3.31%.

For `COc1cccc(Cn2cc(N3C(=O)CCC3=O)cn2)c1`, the cytotoxicity at 10 µM is -2.75%.

For `O=S(=O)(c1cccs1)N1CCCC(c2nccs2)C1` (stereo not drawn), the cytotoxicity at 10 µM was -15%.

Take `Cc1nn(C)c(C)c1-c1cnc(C2CCCN(C)C2)cn1` (stereo not drawn): the cytotoxicity at 10 µM is -8.8%.

In the case of `O=C(Cc1ccon1)N1CCc2cc(Br)sc2C1`, the cytotoxicity at 10 µM was found to be 1.69%.

With `O=C(NC1CC1)N(CCc1ccccc1)C1CCOC1` (stereo not drawn), the cytotoxicity at 10 µM was -1.41%.

Take `Cc1cccc(-c2ccc(C(=O)N3CCSCC3)c(=O)[nH]2)c1`: the cytotoxicity at 10 µM is 6.99%.

As for `Cn1cc(CNC2CCCOc3c2ccc2ccccc32)cn1` (stereo not drawn), the cytotoxicity at 10 µM was determined as 5.7%.

Regarding `OC1(CNc2ccc(Br)cn2)CCC1`, the cytotoxicity at 10 µM was found to be 6.59%.

Consider `CC(C)c1cc(NC(=O)Cn2cnc3ccccc3c2=O)[nH]n1`, for which the cytotoxicity at 10 µM was -168%.

For `CCc1cc(=O)[nH]c(-c2ccc(NC(CO)CC(C)C)nc2)n1` (stereo not drawn), the cytotoxicity at 10 µM is -146%.

Turning to `CCc1nc(CC)n(CC(=O)N(C)CC(F)(F)F)n1`, the cytotoxicity at 10 µM is 2.19%.

For the compound `CC(CNC(=O)c1cccnc1)Oc1ccc(F)cc1` (stereo not drawn), the cytotoxicity at 10 µM was -6.98%.

For `CC(c1ccc(S(C)(=O)=O)cc1)N(C)C(=O)c1ccccc1I` (stereo not drawn), the cytotoxicity at 10 µM is 11.1%.

As for `O=C(c1cc(C2CC2)[nH]n1)N1CCCN(c2nccs2)CC1`, the cytotoxicity at 10 µM is 6.37%.

`Cc1c(Br)cccc1C(=O)NCc1cnn(C)c1`: the cytotoxicity at 10 µM stood at 3.15%.

As to `Fc1cc(CN2CCOC3(CCOCC3)C2)ccc1Cl`, the cytotoxicity at 10 µM is -4.57%.

In the case of `CN(C(=O)COc1ccc(-c2noc(C3CCCO3)n2)cc1)C1CC1` (stereo not drawn), the cytotoxicity at 10 µM was -6.79%.

As for `Cc1ccc(C(=O)NCc2ccccc2S(=O)(=O)N(C)CCO)cc1F`, the cytotoxicity at 10 µM is -3.04%.

For the compound `O=C(NCC(O)COc1ccc(F)cc1)C1(c2ccc(F)cc2)CC1` (stereo not drawn), the cytotoxicity at 10 µM was 2.71%.

In the case of `Cc1nc(C)n(CC2CCCN(CCCS(=O)(=O)N(C)C)C2)n1` (stereo not drawn), the cytotoxicity at 10 µM is -3.15%.

Turning to `CN(C)C(=O)Cn1cc(C(=O)NCCc2ccc(Cl)cc2Cl)nn1`, the cytotoxicity at 10 µM was -2.35%.

As to `COc1ccnc(NC(=O)c2cscc2C)c1`, the cytotoxicity at 10 µM is -16%.

For the compound `Cc1ccc(C(=O)NC(CN2CCCC2)c2ccccc2)c(=O)[nH]1` (stereo not drawn), the cytotoxicity at 10 µM was -2.32%.

As to `O=C(Cn1cc(C2CC2)nn1)NC(c1ccc(Cl)cc1)C1CC1` (stereo not drawn), the cytotoxicity at 10 µM came to 2.16%.

In the case of `O=C(CN1CCS(=O)(=O)CC1)NCc1ccccc1F`, the cytotoxicity at 10 µM worked out at 6.32%.

As for `CCc1nsc(N2CCN(C(=O)c3ccnc(N(C)C)c3)CC2)n1`, the cytotoxicity at 10 µM was -2.48%.

Take `Cc1ccc(C)c(OCC(O)Cn2ncc3cnn(C)c(=O)c32)c1` (stereo not drawn): the cytotoxicity at 10 µM came to 4.45%.

Consider `CC(C)(NC(=O)c1ccc(-c2ccccc2F)s1)C(N)=O`, for which the cytotoxicity at 10 µM was found to be 12.7%.

For the compound `CCc1cccc(OCC(=O)NC(C)c2nnc3n2CCC3)c1` (stereo not drawn), the cytotoxicity at 10 µM is -3.78%.

Consider `Cc1ccc(S(C)(=O)=O)cc1C(=O)NS(=O)(=O)c1cccs1`, for which the cytotoxicity at 10 µM stood at 0.532%.

As for `CC(C)Cc1nc(CSCC(=O)N2CCC(C)CC2)no1`, the cytotoxicity at 10 µM amounted to 2.25%.

Take `Cc1cc(NCc2csc(-c3ccco3)n2)ccc1C(N)=O`: the cytotoxicity at 10 µM was 20.3%.

Turning to `CCS(=O)(=O)c1ccc(NCc2csc(C(C)C)n2)cc1`, the cytotoxicity at 10 µM was found to be 8.73%.

In the case of `CNC(=O)C(C)CN(C)C(=O)Nc1ccc(Cl)cc1-n1cccc1` (stereo not drawn), the cytotoxicity at 10 µM is 16.9%.

For `CCCN1CCCCC1C(=O)Nc1ccc(-c2nnc[nH]2)cc1` (stereo not drawn), the cytotoxicity at 10 µM worked out at 4.64%.

For `Cc1ccc(CNC(=O)N(Cc2ccccc2F)C2CC2)cn1`, the cytotoxicity at 10 µM was 0.0194%.

With `CC(=O)Nc1cc(C(=O)N2CCOCC2c2ccc(C)o2)ccc1F` (stereo not drawn), the cytotoxicity at 10 µM was -3.08%.

Turning to `CCOCCOC(C)C(=O)NCc1cn2cc(Br)ccc2n1` (stereo not drawn), the cytotoxicity at 10 µM was -6.83%.

`CCC[C@H]1CN(S(=O)(=O)c2c(C)noc2C)C[C@@H]1N`: the cytotoxicity at 10 µM was -0.288%.

On to `Cc1ccccc1C1(O)CCN(C(=O)CCc2cn3ccccc3n2)C1` (stereo not drawn), for which the cytotoxicity at 10 µM was -3.18%.

Turning to `CC(NC(=O)c1cc2n(n1)CCCN(C)C2)c1cn2ccsc2n1` (stereo not drawn), the cytotoxicity at 10 µM is -2.51%.

In the case of `CCOc1ccccc1-n1c(C2CCC2)n[nH]c1=O`, the cytotoxicity at 10 µM came to 4.18%.

Regarding `CS(=O)(=O)NCC1(O)CCCN(C(=O)CCn2cc(Cl)cn2)CC1` (stereo not drawn), the cytotoxicity at 10 µM is -144%.

Consider `N[C@H]1CN(S(=O)(=O)Cc2ccccc2)C[C@@H]1C1CC1`, for which the cytotoxicity at 10 µM was -133%.

For the compound `OC1(CNCCc2nc(Cc3ccccc3)no2)CNCCOC1` (stereo not drawn), the cytotoxicity at 10 µM worked out at 4.43%.

Turning to `CCN(CC)CCC(=O)NCc1cc2n(n1)CCN(C(=O)N(C)C)C2`, the cytotoxicity at 10 µM was -6.72%.

In the case of `O=C(c1cn(-c2ccccc2)nn1)N1CCOCC(O)C1` (stereo not drawn), the cytotoxicity at 10 µM worked out at 2.35%.

For the compound `O=c1cc(N2CCc3ccccc3C2)cnn1CCC1CCOC1` (stereo not drawn), the cytotoxicity at 10 µM is -1.19%.

Regarding `Cc1ccc(NC2CCCN(CCc3ccccc3)C2)nn1` (stereo not drawn), the cytotoxicity at 10 µM amounted to 11.7%.

For `Cc1nc(O)cc(CN2C[C@H](NS(=O)(=O)N(C)C)[C@@H](C3CC3)C2)n1`, the cytotoxicity at 10 µM is -5.01%.

On to `CN1CCCC(CCC(=O)NCCc2nnc(N)s2)C1` (stereo not drawn), for which the cytotoxicity at 10 µM is -146%.

As for `Cc1ccc(C(CNC(=O)c2cc(CC(C)C)nn2C)N(C)C)cc1` (stereo not drawn), the cytotoxicity at 10 µM was -3.34%.

In the case of `C=C(C)COc1cccc(C(=O)N(CC)Cc2nc(COC)no2)c1`, the cytotoxicity at 10 µM is -18%.

In the case of `Cc1cc(CNc2ccc(-c3nc(C4CC4)no3)cn2)no1`, the cytotoxicity at 10 µM turned out to be 2.55%.

Regarding `Cc1cc(C(=O)N2CC[C@H](N3CCN(C)CC3)[C@H](CCCO)C2)n(C)n1`, the cytotoxicity at 10 µM was -12.4%.

For the compound `CNc1nc(C(=O)NCc2cccnc2N(C)C)cs1`, the cytotoxicity at 10 µM was -7.57%.

For the compound `COc1cccc(OC2CN(C(=O)c3ccoc3C)C2)c1`, the cytotoxicity at 10 µM stood at 9.21%.

Consider `COCCCN(C)c1nc(-c2ccncc2)nc2c1CCN(C(C)=O)C2`, for which the cytotoxicity at 10 µM is -1.16%.

As for `OC1(CNCc2csc(-c3ncccn3)n2)CCCNC1` (stereo not drawn), the cytotoxicity at 10 µM is -10.7%.

For the compound `COc1ccc(NC(=O)CCC2CCCN(Cc3ncon3)C2)cc1Cl` (stereo not drawn), the cytotoxicity at 10 µM is -6.12%.

Take `Cc1noc(C(C)C)c1C(=O)NCc1ccc2c(c1)OCCO2`: the cytotoxicity at 10 µM turned out to be 3.24%.

On to `CCn1c(C(=O)N2CCCN(CC(N)=O)CC2)cc2ccccc21`, for which the cytotoxicity at 10 µM is -4.77%.

With `Cc1nc(CN2CCN(C(=O)NC(C)Cn3ccnc3)CC2)cs1` (stereo not drawn), the cytotoxicity at 10 µM is -5.28%.

Turning to `Cc1ccc(-c2nc(CNC(C)Cn3cccn3)cs2)o1` (stereo not drawn), the cytotoxicity at 10 µM was -7.82%.

`COCCC(C)NC(=O)c1cc(Br)c2c(c1)OCCO2` (stereo not drawn): the cytotoxicity at 10 µM was -13.4%.

In the case of `CNC(=O)N1CCC(NC(=O)c2cnn(C)c2)CC1`, the cytotoxicity at 10 µM was -1.35%.

As for `CC(NC(=O)COCC(F)(F)F)c1nnc2n1CCCCC2` (stereo not drawn), the cytotoxicity at 10 µM was -12.3%.

As to `CCN(Cc1cccc2c1OCO2)C(=O)NCc1ccccn1`, the cytotoxicity at 10 µM is 1.48%.

Consider `CCCc1nc(CN2CCN(C(C)c3nc(C4CC4)no3)CC2)no1` (stereo not drawn), for which the cytotoxicity at 10 µM is -8.14%.

With `Cc1nc(CN2CCCN(C(=O)c3sccc3C#N)CC2)cs1`, the cytotoxicity at 10 µM was -7.98%.

`Cc1nc(CN(C)CC2CCCN2c2cccnn2)oc1C` (stereo not drawn): the cytotoxicity at 10 µM was -4.25%.

For `CCS(=O)(=O)c1ccccc1N1CCC(NC(=O)NC2CCCC2)CC1`, the cytotoxicity at 10 µM is -16%.

`CC(C)N1CC(C(=O)NCc2ccnc(-n3cccn3)c2)CC1=O` (stereo not drawn): the cytotoxicity at 10 µM was -2.5%.

For `CCOC(=O)CSc1nnc(C(N)CC(C)C)o1` (stereo not drawn), the cytotoxicity at 10 µM was -8.32%.

Take `O=C1COC2(CCN(Cc3ccncc3)CC2)CN1c1ccccc1`: the cytotoxicity at 10 µM was -126%.

On to `COc1ccc2c(c1)C1(CCN(Cc3cccnc3)CC1)N(C)CC2`, for which the cytotoxicity at 10 µM is -161%.

Turning to `Cc1cccc(-c2c[nH]c(C3CCCN3)n2)c1` (stereo not drawn), the cytotoxicity at 10 µM was -11.4%.

As to `CCS(=O)(=O)N1CCOC2(CCCN(Cc3ccccn3)C2)C1` (stereo not drawn), the cytotoxicity at 10 µM was found to be 5.86%.

`O=C(O)c1cc2c(nc1-c1ccncc1)CCN(C1CCOC1)CC2` (stereo not drawn): the cytotoxicity at 10 µM was 9.34%.

For the compound `Cc1cccc(CN2CCc3ncnc(C4CC4)c3CC2)n1`, the cytotoxicity at 10 µM was -158%.

For the compound `O=C([C@@H]1C[C@@H]2CCN(C3CCOCC3)C[C@H]2O1)N1CCOCC1`, the cytotoxicity at 10 µM stood at 0.763%.

As to `CCn1ncc2c1CN(C(=O)Cc1cccs1)CC2COC` (stereo not drawn), the cytotoxicity at 10 µM was 4.7%.

Regarding `O=c1occ(CN2CCCCCC2)c(O)c1CN1CCOCC1`, the cytotoxicity at 10 µM is -8.2%.

Regarding `Cc1ccc(NC(=O)N2C[C@@H]3CC[C@H]2CN(Cc2cscn2)C3)cc1`, the cytotoxicity at 10 µM is -7.47%.

Source of the values: ChEMBL document CHEMBL4513216, “Probing the Open Global Health Chemical Diversity Library for Multistage-Active Starting Points for Next-Generation Antimalarials” (ACS Infect Dis, 2020).
